Laboratory results: ChEMBL document CHEMBL1128231, “Amphoteric drugs. 3. Synthesis and antiallergic activity of 3-[(5,11-dihydro[1]benzoxepino[4,3-b]pyridin-11-ylidene)piperidino]propionic acid derivatives and related compounds” (J Med Chem, 1995)

Experiments:
Rattus norvegicus [1] = assay: Antiallergic activity was evaluated by inhibitory effect on 48/80-induced lethality in rats at a dose 1 (mg/kg, po); type: functional
Outline: (§1)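 Male Wistar rats, 6 weeks old, fasted 24 h, n = 5. Survival beyond 2 h scored all-or-none; percent inhibition of lethality recorded at each oral dose.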

Rattus norvegicus [2] = assay: Antiallergic activity was evaluated by inhibitory effect on 48/80-induced lethality in rats at a dose 0.1 (mg/kg, po); type: functional; outline: as §1
Rattus norvegicus [3] = assay: Antiallergic activity was evaluated by inhibitory effect on compound 48/80-induced lethality in rats at a dose 0.01 (mg/kg, po); type: functional; outline: as §1
[4] = Selectivity as the ratio of ID50 value to that of ED50 value in mice.; type: functional
Outline: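 Ratio B/A: B = oral ID50 for ex vivo [3H]mepyramine binding in mouse brain membranes (1 h post-dose); A = oral ED50 against histamine-induced skin vascular permeability in mice.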

[5] = Octanol-buffer partition coefficient determined by dividing its equilibrium organic concentration by its aqueous concentration; type: physicochemical; details: octanol/water
Outline: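 Sample dissolved at 10 µg/mL in Sørensen buffer pH 7.4; equal volumes buffer and 1-octanol shaken 24 h at 25 °C, centrifuged. Each phase quantified by HPLC (UV 254 nm, ODS column, 0.03 M phosphate pH 3.0–CH3CN 7:3). PCoct = organic/aqueous equilibrium concentration.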

[6] = molecular target: Histamine H1 receptor (Mus musculus) (UniProt P70174); assay: Ex vivo inhibition of [3H]mepyramine binding to mouse brain membrane H1 receptor after oral administration; type: functional, organism-based
Outline: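 Male ICR mice (6 weeks, starved 24 h) dosed orally with compound or vehicle; brain taken 1 h later and homogenized in 40 volumes 50 mM phosphate buffer pH 7.4. Membranes incubated with [3H]mepyramine (final 2 nM), 25 °C, 30 min; filtered, scintillation counted.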

Mus musculus [7] = assay: Tested for Hexobarbital-induced anesthesia in mice by measuring dose which produced 50% increase of the sleeping time upon oral administration; type: functional; details: read-out: ID50 (the source's name)
Outline: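 Male ICR mice (5 weeks, starved 20–24 h) dosed orally; 1 h later hexobarbital 80 mg/kg ip. Sleeping time = duration of loss of righting reflex; responders show >50% increase over controls. ID50 from number responding at each dose by Litchfield–Wilcoxon, with 95% confidence limits.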

Mus musculus [8] = assay: Inhibitory effect on histamine-induced increase in vascular permeability in mice upon oral administration; type: functional
Outline: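 Male ICR mice (6 weeks, starved 20 h) dosed orally; 1 h later, under light ether, intradermal histamine dihydrochloride 2.5 µg/site plus saline after iv 0.2 mL 1% Evans blue. Killed 30 min later; extravasated dye extracted and assayed. ED50 from log-logit dose–percent inhibition, least squares, with 95% confidence limits.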

Rattus norvegicus [9] = assay: Antiallergic activity was evaluated by inhibitory effect on compound 48/80-induced lethality in rats at a dose 10 (mg/kg, po); type: functional; outline: as §1
Cavia porcellus [10] = assay: Histamine induced in lethality in guinea pigs at 8 hr after oral dose of 0.02 mg/kg; type: functional
Outline: (§2)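 Male Hartley guinea pigs, 6 weeks old, fasted 24 h, n = 10, dosed orally. Eight hours later histamine dihydrochloride given iv at a lethal dose of 1 mg/kg. Survival beyond 30 min scored all-or-none; percent inhibition of lethality reported.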

Cavia porcellus [11] = assay: Histamine induced in lethality in guinea pigs at 8 hr after oral dose of 0.3 mg/kg; type: functional; outline: as §2
Cavia porcellus [12] = species: Cavia porcellus; assay: animal or person; details: po, 8 h, read-out: Inhibition

Chain of Histamine H1 receptor (Mus musculus) (P70174 whole entry): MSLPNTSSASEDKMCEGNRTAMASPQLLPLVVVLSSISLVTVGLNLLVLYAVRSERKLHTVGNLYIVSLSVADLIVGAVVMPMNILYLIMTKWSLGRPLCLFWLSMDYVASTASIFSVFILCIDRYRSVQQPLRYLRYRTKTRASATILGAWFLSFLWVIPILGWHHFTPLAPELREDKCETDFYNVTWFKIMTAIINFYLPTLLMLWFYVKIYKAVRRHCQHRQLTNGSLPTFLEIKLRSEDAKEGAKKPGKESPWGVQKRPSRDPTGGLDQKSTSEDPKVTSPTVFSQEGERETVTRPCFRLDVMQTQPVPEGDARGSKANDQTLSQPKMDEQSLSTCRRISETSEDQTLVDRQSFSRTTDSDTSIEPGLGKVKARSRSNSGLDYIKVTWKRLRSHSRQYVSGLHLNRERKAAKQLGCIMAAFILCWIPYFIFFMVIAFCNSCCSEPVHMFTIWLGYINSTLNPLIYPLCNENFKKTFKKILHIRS

SMILES	Inhibition (Rattus norvegicus [1])	Inhibition (Rattus norvegicus [2])	Inhibition (Rattus norvegicus [3])	Selectivity [4]	ID50 [6]	ED50 (Mus musculus [8])	Inhibition (Rattus norvegicus [9])	other results
COc1ccc2c(c1)OCc1ncccc1C2=C1CCN(CCC(=O)O)CC1	100%	40%	0%	–	–	–	–	–
O=C(O)CCN1CCC(=C2c3ccccc3COc3ccccc32)CC1	100%	60%	20%	16	0.062 mg/kg	0.0038 mg/kg	–	PCoct [5]: 9.66; ED50 (Mus musculus [7]): 16 mg/kg
CN1CCC(=C2c3ccccc3OCc3cccnc32)CC1	100%	0%	–	18	0.2 mg/kg	0.011 mg/kg	–	PCoct [5]: 28.4; ED50 (Mus musculus [7]): > 100 mg/kg
O=C(O)CCN1CCC(=C2c3ccc(Cl)cc3OCc3cccnc32)CC1	80%	0%	–	–	–	–	100%	–
CN1CCC(=C2c3ccccc3CC(=O)c3sccc32)CC1 [KETOTIFEN]	–	–	–	2.8	0.65 mg/kg	0.23 mg/kg	–	inhibition in vivo at 0.02 mg/kg (Cavia porcellus [10]): 10%
CC(CN1CCC(=C2c3ccc(F)cc3OCc3ncccc32)CC1)C(=O)O (configuration not stated)	–	100%	20%	–	–	–	–	–
COc1ccc2c(c1)OCc1cccnc1C2=C1CCN(CCC(=O)O)CC1	20%	0%	–	–	–	–	100%	–
COc1ccc2c(c1)C(=C1CCN(CCC(=O)O)CC1)c1ncccc1CO2	60%	20%	0%	–	–	–	80%	–
O=C(O)CCN1CCC(=C2c3ccc(Br)cc3OCc3cccnc32)CC1	60%	40%	0%	–	–	–	100%	–
Cc1ccc2c(c1)OCc1cccnc1C2=C1CCN(CCC(=O)O)CC1	40%	20%	0%	–	–	–	100%	–
O=C(O)CCN1CCC(=C2c3cccc(F)c3OCc3cccnc32)CC1	100%	20%	0%	–	–	–	–	–
O=C(O)CCN1CCC(=C2c3cc(Cl)ccc3OCc3cccnc32)CC1	100%	0%	–	–	–	–	–	–
O=C(O)CCN1CCC(=C2c3ccc(Cl)cc3OCc3ncccc32)CC1	100%	80%	40%	–	–	–	–	–
Cc1ccc2c(c1)OCc1ncccc1C2=C1CCN(CCC(=O)O)CC1	60%	20%	0%	–	–	–	100%	–
O=C(O)CCN1CCC(=C2c3ccc(F)cc3OCc3cccnc32)CC1	100%	40%	0%	560	14 mg/kg	0.025 mg/kg	–	ED50 (Rattus norvegicus [9]): 0.29 mg/kg; inhibition in vivo at 0.3 mg/kg (Cavia porcellus [11]): 90%
CC(=O)c1ccc2c(c1)C(=C1CCN(CCC(=O)O)CC1)c1ncccc1CO2	20%	0%	–	–	–	–	100%	–

SMILES	Inhibition (Rattus norvegicus [1])	Inhibition (Rattus norvegicus [2])	Inhibition (Rattus norvegicus [3])	Selectivity [4]	ID50 [6]	ED50 (Mus musculus [8])	Inhibition (Rattus norvegicus [9])	other results
O=C(O)CCN1CCC(=C2c3cccc([N+](=O)[O-])c3OCc3cccnc32)CC1	0%	–	–	–	–	–	60%	–
CCOC(=O)N1CCC(=C2c3ccc(Cl)cc3CCc3cccnc32)CC1 [LORATADINE]	–	–	–	–	–	0.21 mg/kg	–	inhibition in vivo at 0.3 mg/kg (Cavia porcellus [11]): 80%
Cc1ccc(/C(=C\CN2CCCC2)c2cccc(/C=C/C(=O)O)n2)cc1 [ACRIVASTINE]	–	–	–	>480	> 300 mg/kg	0.63 mg/kg	–	ED50 (Rattus norvegicus [9]): 3.3 mg/kg; inhibition in vivo at 0.16 mg/kg (Cavia porcellus [12]): 0%
CN1CCC(=C2c3ccccc3COc3ccccc32)CC1	60%	0%	–	22	0.77 mg/kg	0.035 mg/kg	100%	ED50 (Mus musculus [7]): 0.73 mg/kg
O=C(O)CCN1CCC(=C2c3cc(C(=O)O)ccc3OCc3cccnc32)CC1	0%	–	–	–	–	–	20%	–
O=C(O)CCN1CCC(=C2c3cc(F)ccc3OCc3ncccc32)CC1	100%	60%	0%	–	–	–	–	–
O=C(O)CCN1CCC(=C2c3cc([N+](=O)[O-])ccc3OCc3cccnc32)CC1	20%	0%	–	–	–	–	80%	–
O=C(O)CCN1CCC(=C2c3ccccc3OCc3ncccc32)CC1	100%	40%	0%	340	3.4 mg/kg	0.01 mg/kg	–	PCoct [5]: 0.56; ED50 (Mus musculus [7]): > 100 mg/kg
O=C(O)CCN1CCC(=C2c3ccc(F)cc3OCc3ncccc32)CC1	–	100%	40%	680	2.5 mg/kg	0.0037 mg/kg	–	ED50 (Rattus norvegicus [9]): 0.034 mg/kg; inhibition in vivo at 0.3 mg/kg (Cavia porcellus [11]): 60%
O=C(O)CCN1CCC(=C2c3cc(F)ccc3OCc3cccnc32)CC1	20%	0%	–	–	–	–	100%	–
CC(CN1CCC(=C2c3ccc(F)cc3OCc3cccnc32)CC1)C(=O)O (configuration not stated)	100%	60%	20%	210	2.3 mg/kg	0.011 mg/kg	–	–
O=C(O)CCN1CCC(=C2c3ccccc3OCc3cccnc32)CC1	100%	0%	–	1600	19 mg/kg	0.012 mg/kg	–	PCoct [5]: 0.52; ED50 (Mus musculus [7]): > 100 mg/kg
CC(CC(=O)O)N1CCC(=C2c3ccc(F)cc3OCc3cccnc32)CC1 (configuration not stated)	0%	–	–	–	–	–	100%	–
O=C(O)CCN1CCC(=C2c3cccc(Cl)c3OCc3cccnc32)CC1	60%	0%	–	–	–	–	100%	–
CN1CCC(=C2c3ccccc3OCc3ncccc32)CC1	100%	0%	–	20	0.49 mg/kg	0.025 mg/kg	–	PCoct [5]: 54.3; ED50 (Mus musculus [7]): 9.9 mg/kg
